Sampled rows, rich in hits. Any-hit rate of the full collection: about 5.7%.
Beta apoptosis – blocks beta cell apoptosis; INS-1E cytokine-induced death, ATP luminescence, 48 h; percent of positive-control rescue, neutral wells zero; protection from apoptosis, % (test concentration not listed); hit rate 0.8% among 300,000;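 active = Every replicate reaches about 75%, or at least half do and their mean reaches it too, limit read from the data; inconclusive = At least half of replicates reach the limit but their mean does not; inactive = Under half of replicates reach the limit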;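 note: 0% = cytokine-treated negative control wells and 100% = positive control rescue; higher means more ATP so stronger rescue from cytokine killing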
CSC inhib – blocks cancer stem cells; hit rate 1.1% among 300,000; AID 2717; inhibition, % at 7.5 µM; cancer stem cell-like cells viability, luminescence; in the data active = inhibition above about 75%; inconclusive = no clear call, values can overlap the other calls; tested in HMLE shEcad cells
Mdm2-MdmX inh – human Mdm2/MdmX binding inhibition; O15151+Q00987; SaOS-2 split-luciferase Mdm2/MdmX complementation, luminescence; inhibition, % at 8 µM; hit rate 3% among 330,000;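 active = inhibition of at least 50% at 8 µM in the primary screen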
Target sequence (O15151 whole entry, looked up): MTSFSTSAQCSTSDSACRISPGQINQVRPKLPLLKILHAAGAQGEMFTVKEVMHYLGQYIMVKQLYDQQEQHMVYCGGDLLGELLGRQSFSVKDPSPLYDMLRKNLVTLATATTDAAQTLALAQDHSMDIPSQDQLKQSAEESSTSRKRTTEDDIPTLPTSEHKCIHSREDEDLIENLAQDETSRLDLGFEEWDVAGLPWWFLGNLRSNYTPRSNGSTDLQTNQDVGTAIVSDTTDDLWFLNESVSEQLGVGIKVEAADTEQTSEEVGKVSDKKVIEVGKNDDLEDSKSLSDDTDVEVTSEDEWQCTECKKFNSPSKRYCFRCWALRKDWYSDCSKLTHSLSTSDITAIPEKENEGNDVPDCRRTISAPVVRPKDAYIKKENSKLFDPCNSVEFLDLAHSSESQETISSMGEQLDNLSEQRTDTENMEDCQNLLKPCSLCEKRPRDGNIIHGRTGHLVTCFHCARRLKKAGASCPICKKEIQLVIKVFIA
Target sequence (Q00987 whole entry, looked up): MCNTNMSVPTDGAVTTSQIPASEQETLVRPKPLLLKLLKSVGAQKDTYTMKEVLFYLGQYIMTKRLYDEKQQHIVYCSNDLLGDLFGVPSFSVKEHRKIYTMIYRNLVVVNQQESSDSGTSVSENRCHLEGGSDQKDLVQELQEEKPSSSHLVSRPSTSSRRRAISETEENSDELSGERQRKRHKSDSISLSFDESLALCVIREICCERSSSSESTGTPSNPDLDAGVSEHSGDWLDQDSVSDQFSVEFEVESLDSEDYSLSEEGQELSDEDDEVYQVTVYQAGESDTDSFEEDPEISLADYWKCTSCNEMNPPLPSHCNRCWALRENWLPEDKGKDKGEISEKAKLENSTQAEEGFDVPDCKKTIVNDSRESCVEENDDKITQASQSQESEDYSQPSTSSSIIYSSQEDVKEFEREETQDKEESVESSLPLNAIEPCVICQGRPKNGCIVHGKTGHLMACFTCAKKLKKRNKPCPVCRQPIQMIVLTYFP
SKKanGAS inh – blocks kanamycin growth of S. pyogenes SKKanGAS strain; BacTiter-Glo, 6 h; inhibition, % at 7.5 µM; hit rate 1.3% among 300,000; AID 1662;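 active = mean replicate score, as percent of positive control median, at least 50; inconclusive = mean below 50 but one replicate at or above 50; inactive = mean and every replicate below 50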;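 note: strain carries kanamycin resistance gene driven by streptokinase promoter and grows in 40 µg/ml kanamycin; loss of luminescence reflects streptokinase promoter inhibition or plain growth inhibition; 0% = median of DMSO wells and 100% = positive control at its reference dose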
T cruzi repl – T. cruzi replication inhibition; T. cruzi beta-gal in NIH3T3, luminescence, 90 h; inhibition, % (no concentration beside the values); hit rate 1.4% among 300,000; AID 1885;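 active = mean inhibition across valid replicates above about 55%, limit read from the data; inconclusive = mean below that limit but half or more replicates reach it; inactive = mean below it, under half of replicates reach it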;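 note: signal also drops with host cell toxicity which is not excluded here; 0% = plate median of DMSO wells and 100% = zero luminescence signal; higher percent means less beta-gal luminescence so fewer parasites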
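System – NIH/3T3 host cells with β-galactosidase reporter T. cruzi · Doses – single 50 nL compound addition per well in DMSO · Reagent – 5000 T. cruzi trypomastigotes/well · Medium – Low-serum DMEM with 2% FBS · Timing – ≥90 h infection period, 3 h prior cell attachment · Evaluation – parasite load inhibition, % · Technique – GalScreen luminescence, 60 min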
Calb FLC – C. albicans growth modulation with fluconazole. growth inhibition, % (concentration not given with the values). AID 1979. C. albicans CaCi-2 (fluconazole-resistant clinical isolate) + fluconazole, Alamar Blue growth, 48 h. hit rate 0.57% among 300,000;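 active = growth inhibition above about 58% in most replicates, limit read from the data, passing the limit was not always enough; inconclusive = exactly half the replicates above a set limit; inactive = most replicates below a set limit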;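 note: all wells also contain fluconazole at 8 µg/ml as a sub-toxic cotreatment; 0% = median of DMSO wells and 100% = median of geldanamycin control wells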
* hit, by the source's call.

O=C([O-])c1cc(-c2ccccc2)cc(-c2ccccc2)[n+]1Cc1ccccc1 was read as Beta apoptosis 122*, CSC inhib 0, Mdm2-MdmX inh 17, SKKanGAS inh 2, T cruzi repl 44 and Calb FLC 1.
Screening O=C(O)Cc1cn(Cc2cccc(Cl)c2)c2ccccc12 returned Beta apoptosis 0, CSC inhib 1, Mdm2-MdmX inh -36, SKKanGAS inh 14, T cruzi repl -9 and Calb FLC 2.
O=C(COC(=O)c1cc([N+](=O)[O-])ccc1N1CCOCC1)Nc1ccc(Cl)cc1 was read as CSC inhib 4, Mdm2-MdmX inh 26, SKKanGAS inh 17, T cruzi repl -3 and Calb FLC 3.
Cc1csc(Nc2nc(N)c(C(=O)Nc3ccccc3)o2)n1 was read as Beta apoptosis -12, CSC inhib -14, Mdm2-MdmX inh -15, SKKanGAS inh -6, T cruzi repl 16 and Calb FLC 5.
Cc1cc2c3c(c1)C1(C(=O)N3C(C)(C)CC2C)C(C#N)=C(N)Oc2cc(O)ccc21 (configuration not stated) was read as Beta apoptosis -3, CSC inhib -9, Mdm2-MdmX inh 21, SKKanGAS inh 6, T cruzi repl 66* and Calb FLC -20.
Screening Cc1ccc2nc3c(c(Nc4ccc(O)cc4)c2c1)CCC3 returned Beta apoptosis 9, CSC inhib 12, Mdm2-MdmX inh 19, SKKanGAS inh -3 and T cruzi repl 62*.
Screening CC(=O)c1c(C)oc2ccc(N(C(C)=O)S(=O)(=O)c3cccc4cccnc34)cc12 returned Beta apoptosis 104*, CSC inhib 4, Mdm2-MdmX inh 34, SKKanGAS inh 0, T cruzi repl 15 and Calb FLC -6.
`COc1cccc(N/C(SCc2cccc([N+](=O)[O-])c2)=C(/C#N)C(N)=O)c1` gave Beta apoptosis 3, CSC inhib 28, Mdm2-MdmX inh -12, SKKanGAS inh 3, T cruzi repl 67* and Calb FLC -6.
`O=C(Nc1nc(-c2ccccn2)cs1)C1CC1` gave Beta apoptosis 13, CSC inhib -3, Mdm2-MdmX inh -31, SKKanGAS inh 51*, T cruzi repl -16 and Calb FLC 5.
For COc1cc(NC(=O)COC(=O)CCOc2ccc(C)cc2)cc(OC)c1 the results were CSC inhib -7, Mdm2-MdmX inh 30, T cruzi repl -4 and Calb FLC 2.
`O=C(Nc1ccc(O)cc1)c1ccc(NC(=O)c2cccs2)cc1` gave Beta apoptosis -5, CSC inhib 85*, Mdm2-MdmX inh -13, SKKanGAS inh -2, T cruzi repl -19 and Calb FLC 4.
CC1CCCCN1C(=O)C(=O)c1cn(CC(=O)N2CCCCCC2)c2ccccc12 (configuration not stated) was read as Beta apoptosis 4, CSC inhib -10, Mdm2-MdmX inh -6, SKKanGAS inh 4, T cruzi repl 64* and Calb FLC -9.
For CCN(CCCc1ccccc1)CCCc1ccccc1 the results were Mdm2-MdmX inh -12, SKKanGAS inh 1 and T cruzi repl 36.
Cc1cc(-c2ccc(C(C)C)c(S(=O)(=O)Nc3ccccn3)c2)on1 was read as Beta apoptosis -5, CSC inhib 2, Mdm2-MdmX inh 5, SKKanGAS inh 2, T cruzi repl -11 and Calb FLC 13.
Screening CCCCn1c(N)c(N(CCOC)C(=O)COC(=O)CCOc2ccccc2)c(=O)[nH]c1=O returned CSC inhib -3, Mdm2-MdmX inh -2, SKKanGAS inh -13, T cruzi repl 8 and Calb FLC -1.
Screening CC(=O)c1ccc(OCC(O)CN2CCN(S(=O)(=O)c3c(C)c(C)cc(C)c3C)CC2)cc1 (configuration not stated) returned Beta apoptosis 4, CSC inhib 14, Mdm2-MdmX inh 15, SKKanGAS inh 2, T cruzi repl 24 and Calb FLC -3.
Screening COc1cccc(-c2nn(-c3ccccc3)cc2C(=O)Nc2nccs2)c1 returned Beta apoptosis 9, CSC inhib 25, Mdm2-MdmX inh 35, SKKanGAS inh 62*, T cruzi repl 1 and Calb FLC 13.
For O=S(=O)(Cc1ccccc1)N1CCc2ccccc21 the results were Beta apoptosis 4, CSC inhib 1, Mdm2-MdmX inh -33, SKKanGAS inh -4, T cruzi repl -2 and Calb FLC 100*.
Screening COc1ccc2cc(CN(CC3CCCO3)C(=S)NCc3ccco3)c(=O)[nH]c2c1 (configuration not stated) returned Beta apoptosis -1, CSC inhib 0, Mdm2-MdmX inh 16, SKKanGAS inh 3, T cruzi repl 17 and Calb FLC -3.
Screening COC(=O)c1cccc(C#CC(NP(=O)(c2ccccc2)c2ccccc2)c2ccccc2)c1 (configuration not stated) returned Beta apoptosis 11, CSC inhib 34, Mdm2-MdmX inh 30, SKKanGAS inh 22, T cruzi repl 30 and Calb FLC 13.
`C/C(CC(=O)Nc1ccc(Cl)c(C(F)(F)F)c1)=N\NC(=O)c1ccccc1O` gave Beta apoptosis 23, CSC inhib -12, Mdm2-MdmX inh 44, SKKanGAS inh 104*, T cruzi repl -7 and Calb FLC -1.
For Cc1nnc(-c2cccc(Br)c2)c2cn(-c3ccccc3Cl)nc12 the results were Beta apoptosis 5, CSC inhib -3, Mdm2-MdmX inh -11, SKKanGAS inh -9, T cruzi repl 28 and Calb FLC 12.
O=C(CSc1nnc(CNC(=O)c2ccc(F)cc2)o1)NCc1ccccc1Cl was read as CSC inhib -5, Mdm2-MdmX inh 6, SKKanGAS inh 51*, T cruzi repl -3 and Calb FLC -2.
CN(C)C(=O)/C(C#N)=C\c1cc(Br)c(Sc2ccc(Cl)cc2)o1 was read as Beta apoptosis -2 and CSC inhib 103*.
O=C(CCCSc1nc2ccccc2c(=O)[nH]1)c1ccc(F)cc1 was read as Beta apoptosis -2, Mdm2-MdmX inh 22, SKKanGAS inh -11, T cruzi repl 8 and Calb FLC 17.
For COc1ccc(N(C)S(=O)(=O)c2cccc(C(=O)NCC3CCCCC3)c2)cc1 the results were SKKanGAS inh 13, T cruzi repl 69* and Calb FLC 4.
Screening COc1ccccc1C(=O)NS(=O)(=O)c1ccc(C)cc1 returned Beta apoptosis 4, CSC inhib -7 and Mdm2-MdmX inh 5.
CCc1nnc(N/N=C/c2c(C)[nH]c3ccccc23)n1N was read as Beta apoptosis 6, CSC inhib 6, Mdm2-MdmX inh -9, SKKanGAS inh 4 and Calb FLC 10.
For CCOC(=O)C1=C(Nc2ccccc2)CC(C)(O)C(C(=O)OCC)C1c1ccccc1 (configuration not stated) the results were Beta apoptosis -3, CSC inhib 17, Mdm2-MdmX inh 0, SKKanGAS inh -17, T cruzi repl 76* and Calb FLC -10.

Screens: PubChem BioAssay, several laboratories
